The values that follow come from ChEMBL document CHEMBL4052629, “Scutellarin derivatives as apoptosis inducers: Design, synthesis and biological evaluation” (Eur J Med Chem, 2017).

SMILES strings stand for the structures. Activity calls are given as the source filed them. No cut-off for these calls is given here.

The subject of assay [1] is HepG2. Put plainly: Induction of apoptosis in human HepG2 cells assessed as rupture of cell membrane at 1.2 uM after 48 hrs by Hoechst 33258 staining-based fluorescent microscopic analysis. The assay is classed as functional. The method in brief:
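HepG2 cells on sterile cover slips in 6-well plates exposed to 0, 0.3, 0.6 or 1.2 μM, or vehicle, for 48 h. Fixed in 4% paraformaldehyde for 10 min, PBS-washed, stained with Hoechst 33258 for 5 min. Nuclear morphology and adherent cell number viewed at 350 nm excitation / 460 nm emission. Non-treated cells served as control.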

For assay [2], the system named is HepG2. Kind of assay: Cell cycle arrest in human HepG2 cells assessed as accumulation at G2/M phase at 0.3 uM after 72 hrs by propidium iodide staining-based flow cytometric analysis (reference value: 21.4%). The assay is classed as functional. The method in brief: (§1)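 Concentrations used were 0, 0.3, 0.6 and 1.2 μM in HepG2 and 0, 0.16, 0.31 and 1.25 μM in PC-3, with untreated cells as control, for 72 h. Cells were trypsinized, washed in PBS, fixed in cold ethanol at 4 °C overnight, then incubated 30 min in PBS containing RNase A and propidium iodide. DNA content was read by flow cytometry to give phase distribution.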
Background: A flow cytometer gives signals particle by particle.

Assay [3] deals with HepG2. Kind of assay: Induction of apoptosis in human HepG2 cells assessed as reduction in mitochondrial membrane potential at 0.6 uM after 48 hrs by JC-1 staining-based flow cytometric analysis (reference value: 1.6%). The assay is classed as functional. Details: scale not given: the % may be the effect or the level left. The method in brief: (§2)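 HepG2 cells cultured overnight, then incubated in triplicate with 0, 0.3, 0.6 or 1.2 μM, or vehicle, for 48 h. Stained with the cationic dye JC-1. Flow cytometry gave the percentage of cells with healthy versus collapsed mitochondrial membrane potential.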

The test system of assay [4] is HepG2. Kind of assay: Induction of apoptosis in human HepG2 cells assessed as reduction in survivin expression levels at 2 uM after 24 hrs by membrane-based sandwich immunoassay. The assay is classed as functional, cell-based. The gist of the method:
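HepG2 cells exposed to 2 μM for 24 h. Proteins extracted per kit protocol. Relative levels of 35 apoptosis-related proteins measured on a human apoptosis antibody array.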

Assay [5] deals with HepG2. Put plainly: Induction of apoptosis in human HepG2 cells assessed as early apoptotic cells at 0.6 uM after 72 hrs by Annexin V-APC/7-AAD or propidium iodide staining-based flow cytometric analysis (reference value: 1.87%). The assay is classed as functional.
For assay [6], the system named is HepG2. Kind of assay: Cell cycle arrest in human HepG2 cells assessed as accumulation at S phase at 0.6 uM after 72 hrs by propidium iodide staining-based flow cytometric analysis (reference value: 44.6%). The assay is classed as functional. The gist of the method:
as §1

For assay [7], the system named is HepG2. Put plainly: Cell cycle arrest in human HepG2 cells assessed as accumulation at S phase at 1.2 uM after 72 hrs by propidium iodide staining-based flow cytometric analysis (reference value: 44.6%). The assay is classed as functional. The method in brief: as §1
For assay [8], the system named is HepG2. Kind of assay: Induction of apoptosis in human HepG2 cells assessed as early apoptotic cells at 0.3 uM after 72 hrs by Annexin V-APC/7-AAD or propidium iodide staining-based flow cytometric analysis (reference value: 1.87%). The assay is classed as functional.
Assay [9] has as its system HepG2. Put plainly: Cell cycle arrest in human HepG2 cells assessed as accumulation at G1 phase at 0.3 uM after 72 hrs by propidium iodide staining-based flow cytometric analysis (reference value: 34%). The assay is classed as functional. The gist of the method:
as §1

Assay [10] relates to HepG2. Kind of assay: Induction of apoptosis in human HepG2 cells assessed as viable cells at 0.6 uM after 72 hrs by Annexin V-APC/7-AAD or propidium iodide staining-based flow cytometric analysis (reference value: 90.08%). The assay is classed as functional. To be noted: HepG2, 72 h, read-out: Activity.
Assay [11] deals with HepG2. Put plainly: Induction of apoptosis in human HepG2 cells assessed as reduction in mitochondrial membrane potential after 48 hrs by JC-1 staining-based flow cytometric analysis. The assay is classed as functional, cell-based. The method in brief: as §2
For assay [12], the system named is HepG2. Kind of assay: Induction of apoptosis in human HepG2 cells assessed as necrotic cells at 0.6 uM after 72 hrs by Annexin V-APC/7-AAD or propidium iodide staining-based flow cytometric analysis (reference value: 1.87%). The assay is classed as functional.
Assay [13] deals with PC-3. Kind of assay: Induction of apoptosis in human PC3 cells assessed as necrotic cells at 0.16 uM after 72 hrs by Annexin V-APC/7-AAD or propidium iodide staining-based flow cytometric analysis (reference value: 2.43%). The assay is classed as functional.
Assay [14] concerns PC-3. Put plainly: Induction of apoptosis in human PC3 cells assessed as cell shrinkage at 0.16 to 1.25 uM after 48 hrs by Hoechst 33258 staining-based fluorescent microscopic analysis. The assay is classed as functional. The method in brief: (§3)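 PC-3 cells grown on sterile cover slips were exposed to 0, 0.16, 0.31 or 1.25 μM, or vehicle, for 48 h. Then fixed with 4% paraformaldehyde for 10 min, washed twice in PBS, stained with Hoechst 33258 for 5 min and washed again. Nuclei imaged at 350 nm excitation and 460 nm emission.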

The subject of assay [15] is PC-3. Put plainly: Induction of apoptosis in human PC3 cells assessed as late apoptotic cells at 1.25 uM after 72 hrs by Annexin V-APC/7-AAD or propidium iodide staining-based flow cytometric analysis (reference value: 4.74%). The assay is classed as functional.
For assay [16], the system named is PC-3. Put plainly: Induction of apoptosis in human PC3 cells assessed as reduction in mitochondrial membrane potential at 1.25 uM after 48 hrs by JC-1 staining-based flow cytometric analysis (reference value: 1.86%). The assay is classed as functional. Details: scale not given: the % may be the effect or the level left. The method in brief:
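After overnight culture, PC-3 cells were treated in triplicate with 0, 0.16, 0.31 or 1.25 μM, or vehicle, for 48 h. They were then loaded with JC-1, and the proportion with depolarized mitochondrial membrane potential was counted by flow cytometry.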

In assay [17] the test system is PC-3. Put plainly: Induction of apoptosis in human PC3 cells assessed as viable cells at 0.31 uM after 72 hrs by Annexin V-APC/7-AAD or propidium iodide staining-based flow cytometric analysis (reference value: 88.74%). The assay is classed as functional. To be noted: PC-3, 72 h, read-out: Activity.
The subject of assay [18] is PC-3. Put plainly: Induction of apoptosis in human PC3 cells assessed as necrotic cells at 1.25 uM after 72 hrs by Annexin V-APC/7-AAD or propidium iodide staining-based flow cytometric analysis (reference value: 2.43%). The assay is classed as functional.
The subject of assay [19] is PC-3. Kind of assay: Induction of apoptosis in human PC3 cells assessed as reduction in adherent cells at 0.16 to 1.25 uM after 48 hrs by Hoechst 33258 staining-based fluorescent microscopic analysis. The assay is classed as functional, cell-based. The method in brief: as §3
Assay [20] has as its system PC-3. Kind of assay: Induction of apoptosis in human PC3 cells assessed as late apoptotic cells at 0.31 uM after 72 hrs by Annexin V-APC/7-AAD or propidium iodide staining-based flow cytometric analysis (reference value: 4.74%). The assay is classed as functional.
The test system of assay [21] is PC-3. Kind of assay: Induction of apoptosis in human PC3 cells assessed as nuclear fragmentation at 0.16 to 1.25 uM after 48 hrs by Hoechst 33258 staining-based fluorescent microscopic analysis. The assay is classed as functional, cell-based. The gist of the method: as §3

`O=C(NCCCOc1no[n+]([O-])c1S(=O)(=O)c1ccccc1)[C@H]1O[C@@H](Oc2cc3oc(-c4ccc(OCc5ccccc5)cc4)cc(=O)c3c(O)c2OCc2ccccc2)[C@H](O)[C@@H](O)[C@@H]1O`: the result in the assay on HepG2 [1] and with HepG2 [4] was Active. For the same compound, the Activity turned out to be 20.73% in the assay on HepG2 [2]; 31.12% in the assay on HepG2 [3]; 13.13% in the assay with HepG2 [5]; 50.45% in the assay on HepG2 [6]; 69.63% with HepG2 [7]; 3.04% in the assay on HepG2 [8]. The Activity with HepG2 [9] was 32.13%; in the assay with HepG2 [11], “Dose-dependent effect”; in the assay on HepG2 [12], 2.31%. In the assay with HepG2 [10], the viability at 0.6 µM amounted to 64.6%.

In the case of `COc1ccc(-c2cc(=O)c3c(O)c(OC)c(O[C@@H]4O[C@H](C(=O)NCCOc5no[n+]([O-])c5S(=O)(=O)c5ccccc5)[C@@H](O)[C@H](O)[C@H]4O)cc3o2)cc1`, the Activity in the assay with PC-3 [13] stood at 4.42%; with PC-3 [15], 43.54%; in the assay on PC-3 [16], 61.01%; in the assay on PC-3 [18] it was 5.21%; with PC-3 [20], 22.46%. For the same compound, the result with PC-3 [14], in the assay on PC-3 [19] and in the assay on PC-3 [21] was Active. For the same compound, the viability at 0.31 µM with PC-3 [17] came to 61.6%.
